ChEMBL document CHEMBL4477203 (J Med Chem, 2016)
Numbered stars: 1 amine (or outer) side, 2 acyl side, 3 side chain; on linkers, the order of the positions; unused ones are H or OH. Bridge positions count the residues as written; N and C are the ends. Peptide text beside a SMILES is read from it. I, II: the chains in the order shown. Suberoyl = O=C(CCCCCCC(=O)[*:2])[*:1]

Key:
[1] = target: T1, Neuropeptide Y receptor type 4 (Homo sapiens, UniProt P50391); test: Agonist activity at human NPY Y4 receptor expressed in CHO cells co-expressing Gqi5-mtAEQ assessed as induction of calcium mobilization by aequorin luminescence assay; format: functional, cell-based
How it was run: (§1)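 Luminescence was integrated as area under the curve and normalized to the response to 1 µM PP. Data are means ± SEM of at least 3 independent experiments, each run in triplicate.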

[2] = target: T1, Neuropeptide Y receptor type 4; test: Intrinsic activity at human NPY Y4 receptor expressed in CHO cells co-expressing Gqi5-mtAEQ assessed as induction of calcium mobilization by aequorin luminescence assay relative to pancreatic polypeptide; format: functional, cell-based; how it was run: as §1
[3] = target: T1, Neuropeptide Y receptor type 4; test: Agonist activity at human NPY Y4 receptor expressed in HEK293 cells co-expressing CRE-Luc gene assessed as inhibition of forskolin stimulated luciferase activity after 4.5 hrs by luminescence assay; format: functional, cell-based
How it was run: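 HEK293 cells stably co-transfected with a CRE-controlled firefly luciferase reporter and hY4R, tested in phenol-red-free DMEM, pH 7.4. The maximal inhibition by PP was set to 0% activity (α = 1.0). Data are means ± SEM of at least 3 experiments in triplicate.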

[4] = target: T1, Neuropeptide Y receptor type 4; test: Intrinsic activity at human NPY Y4 receptor expressed in HEK293 cells co-expressing CRE-Luc gene assessed as inhibition of forskolin stimulated luciferase activity after 4.5 hrs by luminescence assay relative to pancreatic polypeptide; format: functional, cell-based
How it was run: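 HEK293 cells stably co-transfected with a CRE-controlled firefly luciferase reporter and hY4R, tested in phenol-red-free DMEM, pH 7.4. […] The maximal inhibition by PP was set to 0% activity (α = 1.0). Data are means ± SEM of at least 3 experiments in triplicate.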

[5] = target: T2, Neuropeptide Y receptor type 1 (Homo sapiens, UniProt P25929); test: Displacement of [3H]UR-MK136 from human NPY Y1 receptor expressed in human MCF7 cells by liquid scintillation counting; format: cell-based
T2 sequence (P25929 whole entry): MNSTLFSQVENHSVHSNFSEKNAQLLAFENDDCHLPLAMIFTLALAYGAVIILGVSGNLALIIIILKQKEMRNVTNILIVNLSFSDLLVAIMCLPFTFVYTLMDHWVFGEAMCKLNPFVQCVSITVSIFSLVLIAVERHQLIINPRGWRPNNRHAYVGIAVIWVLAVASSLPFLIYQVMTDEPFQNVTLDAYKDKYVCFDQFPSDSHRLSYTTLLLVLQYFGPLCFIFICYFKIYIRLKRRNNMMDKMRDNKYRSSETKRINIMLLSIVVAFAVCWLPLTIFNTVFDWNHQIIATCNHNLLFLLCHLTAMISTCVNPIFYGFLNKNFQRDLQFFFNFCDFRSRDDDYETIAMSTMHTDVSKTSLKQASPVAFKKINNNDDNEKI

[6] = target: T3, Neuropeptide Y receptor type 2 (Homo sapiens, UniProt P49146); test: Displacement of [3H]propionyl-pNPY from human NPY Y2 receptor expressed in CHO cells co-expressing Gqi5-mtAEQ after 90 mins by liquid scintillation counting; format: cell-based
T3 sequence (P49146 whole entry): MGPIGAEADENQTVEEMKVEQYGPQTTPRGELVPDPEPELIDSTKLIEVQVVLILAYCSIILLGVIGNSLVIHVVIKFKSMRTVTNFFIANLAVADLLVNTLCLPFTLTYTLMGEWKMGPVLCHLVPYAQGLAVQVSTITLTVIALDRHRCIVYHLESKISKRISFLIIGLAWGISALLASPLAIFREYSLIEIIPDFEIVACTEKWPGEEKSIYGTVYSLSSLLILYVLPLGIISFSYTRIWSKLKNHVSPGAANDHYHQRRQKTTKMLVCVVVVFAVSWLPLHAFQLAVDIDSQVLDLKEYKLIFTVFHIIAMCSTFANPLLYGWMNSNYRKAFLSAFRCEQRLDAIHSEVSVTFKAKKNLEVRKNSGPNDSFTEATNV
How it was run: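 Adherent CHO-hY2R-Gqi5-mtAEQ cells in buffer I with 1% BSA and 0.1 mg/mL bacitracin at 22 °C. […] Incubation was 90 min, followed by two ice-cold washes, lysis and scintillation counting.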

[7] = target: T1, Neuropeptide Y receptor type 4; test: Displacement of [3H](2R,7R)-10 from human NPY Y4 receptor expressed in CHO cells co-expressing Gqi5-mtAEQ after 90 mins in presence of sodium-free HEPES buffer by liquid scintillation counting; format: cell-based
[8] = target: T4, Neuropeptide Y receptor type 5 (Homo sapiens, UniProt Q15761); test: Displacement of [3H]propionyl-pNPY from human NPY Y5 receptor expressed in human HEC1b cells after 120 mins by liquid scintillation counting; format: cell-based
T4 sequence (Q15761 whole entry): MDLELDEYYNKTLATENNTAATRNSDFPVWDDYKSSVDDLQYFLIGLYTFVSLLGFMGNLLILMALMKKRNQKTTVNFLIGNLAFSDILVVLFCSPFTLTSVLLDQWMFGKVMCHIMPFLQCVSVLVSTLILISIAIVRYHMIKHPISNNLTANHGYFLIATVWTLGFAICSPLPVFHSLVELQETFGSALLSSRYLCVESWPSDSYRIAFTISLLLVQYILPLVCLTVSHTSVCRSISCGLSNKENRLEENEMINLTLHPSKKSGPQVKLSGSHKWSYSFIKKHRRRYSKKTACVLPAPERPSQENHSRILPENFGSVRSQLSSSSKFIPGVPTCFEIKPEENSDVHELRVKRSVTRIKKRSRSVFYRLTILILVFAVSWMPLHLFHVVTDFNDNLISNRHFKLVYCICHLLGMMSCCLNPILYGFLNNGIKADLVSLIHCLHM
How it was run: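 Adherent HEC-1B-hY5 cells in buffer II with 1% BSA and 0.1 mg/mL bacitracin at 22 °C. […] Incubation was 120 min, followed by ice-cold washes, lysis and scintillation counting.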

[9] = target: T1, Neuropeptide Y receptor type 4; test: Displacement of [3H](2R,7R)-10 from human NPY Y4 receptor expressed in CHO cells co-expressing Gqi5-mtAEQ after 90 mins in presence of L-15 medium by liquid scintillation counting; format: cell-based

T1 sequence (P50391 whole entry): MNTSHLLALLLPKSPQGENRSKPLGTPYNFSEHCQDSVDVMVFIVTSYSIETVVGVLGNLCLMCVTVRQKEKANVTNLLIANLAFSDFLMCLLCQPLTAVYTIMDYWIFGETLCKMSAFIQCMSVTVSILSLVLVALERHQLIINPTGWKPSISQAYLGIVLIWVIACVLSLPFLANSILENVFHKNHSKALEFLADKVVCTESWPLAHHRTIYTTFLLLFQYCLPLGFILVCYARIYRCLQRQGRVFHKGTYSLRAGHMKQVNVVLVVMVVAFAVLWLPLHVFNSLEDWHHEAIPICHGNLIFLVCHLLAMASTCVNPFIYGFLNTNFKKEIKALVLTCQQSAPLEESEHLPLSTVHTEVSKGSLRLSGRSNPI

CC(C)C[C@H](NC(=O)[C@H](C)NC(=O)[C@H](Cc1ccc(O)cc1)NC(=O)CCCCCCC(=O)N[C@@H](Cc1ccc(O)cc1)C(=O)N[C@@H](CCCNC(=N)N)C(=O)N[C@@H](CC(C)C)C(=O)N[C@@H](CCCNC(=N)N)C(=O)N[C@@H](Cc1ccc(O)cc1)C(N)=O)C(=O)N[C@@H](CCCNC(=N)N)C(=O)N[C@@H](Cc1ccc(O)cc1)C(N)=O (I: YALRY-NH2 / II: YRLRY-NH2; linker I:N-II:N via Suberoyl)
EC50 [1]: 290 nM
Intrinsic activity [2]: 0.85
EC50 [3]: 160 nM
Intrinsic activity [4]: 0.98
Ki [5]: 1400 nM
Ki [6]: > 3000 nM
Ki [7]: 12 nM
Ki [8]: 220 nM

CC(C)C[C@H](NC(=O)[C@H](C)NC(=O)[C@H](Cc1ccc(O)cc1)NC(=O)CCCCCCC(=O)N[C@@H](Cc1ccc(O)cc1)C(=O)N[C@@H](C)C(=O)N[C@@H](CC(C)C)C(=O)N[C@@H](CCCNC(=N)N)C(=O)N[C@@H](Cc1ccc(O)cc1)C(N)=O)C(=O)N[C@@H](CCCNC(=N)N)C(=O)N[C@@H](Cc1ccc(O)cc1)C(N)=O (I: YALRY-NH2 / II: YALRY-NH2; linker I:N-II:N via Suberoyl)
EC50 [1]: > 3000 nM
EC50 [3]: > 3000 nM
Ki [5]: > 3000 nM
Ki [6]: > 10000 nM
Ki [7]: > 3000 nM
Ki [8]: 550 nM

CC(C)C[C@H](NC(=O)[C@H](CCCNC(=N)N)NC(=O)[C@H](Cc1ccc(O)cc1)NC(=O)CCCCCCC(=O)N[C@@H](Cc1ccc(O)cc1)C(=O)N[C@@H](CCCNC(=N)N)C(=O)N[C@@H](CC(C)C)C(=O)N[C@@H](CCCNC(=N)N)C(=O)N[C@@H](Cc1ccc(O)cc1)C(N)=O)C(=O)N[C@@H](CCCNC(=N)N)C(=O)N[C@@H](Cc1ccc(O)cc1)C(N)=O (I: YRLRY-NH2 / II: YRLRY-NH2; linker I:N-II:N via Suberoyl)
EC50 [1]: 49 nM
Intrinsic activity [2]: 0.73
EC50 [3]: 86 nM
Intrinsic activity [4]: 0.93
Ki [5]: 720 nM
Ki [6]: 1700 nM
Ki [7]: 3.5 nM
Ki [8]: 280 nM

CC(C)C[C@H](NC(=O)[C@H](CCCNC(=N)N)NC(=O)[C@H](Cc1ccc(O)cc1)NC(=O)[C@@H](N)CCCC[C@H](N)C(=O)N[C@@H](Cc1ccc(O)cc1)C(=O)N[C@@H](CCCNC(=N)N)C(=O)N[C@@H](CC(C)C)C(=O)N[C@@H](CCCNC(=N)N)C(=O)N[C@@H](Cc1ccc(O)cc1)C(N)=O)C(=O)N[C@@H](CCCNC(=N)N)C(=O)N[C@@H](Cc1ccc(O)cc1)C(N)=O
EC50 [1]: 18 nM
Intrinsic activity [2]: 0.78
EC50 [3]: 19 nM
Intrinsic activity [4]: 1.07
Ki [5]: 930 nM
Ki [6]: 950 nM
Ki [7]: 2.3 nM
Ki [9]: 17 nM
Ki [8]: 2100 nM

CC(C)C[C@H](NC(=O)[C@H](CCCNC(=N)N)NC(=O)[C@H](Cc1ccc(O)cc1)NC(=O)C(N)CCCCC(N)C(=O)N[C@@H](Cc1ccc(O)cc1)C(=O)N[C@@H](CCCNC(=N)N)C(=O)N[C@@H](CC(C)C)C(=O)N[C@@H](CCCNC(=N)N)C(=O)N[C@@H](Cc1ccc(O)cc1)C(N)=O)C(=O)N[C@@H](CCCNC(=N)N)C(=O)N[C@@H](Cc1ccc(O)cc1)C(N)=O (some centres not stated)
Ki [7]: 1.06 nM
